From PubChem
Sampled rows, rich in hits. Any-hit rate of the full collection: about 2.3%.
PAX8 reporter: inhibitors of PAX8-driven TPO luciferase reporter, primary screen, RMG-I cells, single concentration; SteadyGlo, 24 h; inhibition, % at 12.6 µM; 360,000 tested, 1.2% active; AID 652154, 2013;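 active = mean replicate inhibition at least 60% with every replicate also reaching 60%; inconclusive = only one of the two criteria is met; inactive = mean below 60% and not all replicates reaching 60%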;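 also: luciferase light reporting Pax8 driven TPO promoter activity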
Glyco luc inh: increase of ERlucT glycosylation luciferase signal, primary screen, N-linked glycosylation inhibitor project, D54 ERlucT cells, luminescence, set 2; D54 ERlucT glycosylation luciferase reporter, 24 h; percent of 100 nM tunicamycin response; AID 588692, 2011; reporter increase, % at 12.5 µM; 360,000 tested, 0.23% active;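 active = mean luciferase reporter signal, scaled so untreated is 0 and the glycosylation-blocking control 100, at or above a set limit in every replicate; inconclusive = mean reaches the limit but not every replicate does; inactive = mean below the limit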;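 also: luciferase carries N-glycosylation sites so blocking glycosylation raises the light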
Rtt109 HAT inh: inhibitors of C. albicans Rtt109/Vps75 HAT, primary screen, biochemical, ThioGlo CoA-SH fluorescence, plate reader. Histone acetyltransferase RTT109 (Candida albicans (strain SC5314 / ATCC MYA-2876)), …. purified Rtt109/Vps75, 4 h. inhibition, % at 34.9 µM. 330,000 tested, 0.16% active. AID 540336, 2011;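 active = inhibition of at least 50% in every replicate; inconclusive = best replicate reaches 50% inhibition but some replicates fall short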
Target sequence (Q5AAJ8 whole entry, looked up): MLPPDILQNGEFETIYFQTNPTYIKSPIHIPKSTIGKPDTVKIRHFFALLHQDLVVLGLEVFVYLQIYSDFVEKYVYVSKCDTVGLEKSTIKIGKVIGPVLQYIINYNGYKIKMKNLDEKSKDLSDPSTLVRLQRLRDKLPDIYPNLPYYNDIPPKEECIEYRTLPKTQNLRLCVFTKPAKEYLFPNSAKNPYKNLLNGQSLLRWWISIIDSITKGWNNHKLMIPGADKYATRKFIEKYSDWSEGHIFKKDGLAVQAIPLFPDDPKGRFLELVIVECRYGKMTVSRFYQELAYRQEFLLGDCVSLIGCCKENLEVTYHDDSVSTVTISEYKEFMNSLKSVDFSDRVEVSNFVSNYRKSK
Arrestin-AP2 inh: inhibitors of beta-arrestin/AP2 binding, primary screen, biochemical, GPCR trafficking, flow cytometry; inhibition, % at 10 µM; beta-arrestin 1 C-terminal peptide binding to AP2 beta2-adaptin appendage (human); FITC-arrestin peptide / GST-AP2 beads; AP2 beta2 appendage carries R879A mutation; 340,000 tested, 0.31% active;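 active = inhibition above a set limit, near 3 SD of compounds lacking own fluorescence, cut at about 54% in these data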
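Measured by: flow cytometry, FL1 (488/535 nm); Material: AP2 appendage R879A on GSH beads; Evaluation: percent response; Timing: pre-incubation 12 min, peptide binding 1 h, room temperature; Also added: 50 nM FITC-arrestin peptide; Medium: PBS with 0.05% Tween 20 and 0.1% BSA.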
Env fusion inh: inhibitors of HIV-1 Env-driven cell-cell fusion, primary screen, HeLa-JRFL effector, CEM21 target cells, luciferase | inhibition, % at 12.3 µM | 360,000 tested, 1.1% active | AID 651610, 2012;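 active = mean replicate inhibition score of at least 50 and every replicate individually at or above 50; inconclusive = only one of the two criteria met; inactive = mean below 50 and not all replicates reaching 50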
PfHsp90 set2: growth inhibition of PfHsp90-expressing yeast, primary screen, antimalarial PfHsp90 inhibitor project, S. cerevisiae, BacTiter-Glo luminescence, single point, set 2 | 310,000 tested, 0.32% active | BacTiter-Glo ATP, 48 h; yeast lacking PDR1 and PDR3 efflux regulators | AID 504621, 2011 | inhibition, % at 9.4 µM;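 active = every replicate shows inhibition above about 80%, whatever the replicate mean, limit read from the data; inconclusive = mean inhibition reaches the set limit but some replicate falls short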
Of the large screens only hits and unclear results are named; the others gave an inactive call; ! = a repeat was not active; [ ] = another dose, or the depositor's remark.

C[C@@H]1CN([C@H](C)CO)C(=O)c2cc(C#Cc3ccncc3)cnc2O[C@@H]1CN(C)C(=O)CN(C)C	none (no result: PAX8 reporter, Glyco luc inh, Rtt109 HAT inh, Arrestin-AP2 inh, PfHsp90 set2)
CCN(CC)S(=O)(=O)c1ccc(N2CCOCC2)c(NC(=S)NC(=O)c2ccco2)c1	none
CN(C(=O)COC(=O)/C=C/c1ccc2ccccc2n1)c1c(N)n(Cc2ccccc2)c(=O)[nH]c1=O	PAX8 reporter 86
Cc1onc(-c2ccccc2)c1C(=O)Nc1ccccc1NC(=O)c1c(-c2ccccc2)noc1C	none
O=C(Nc1cc(Cl)cc(Cl)c1)C(c1ccccc1)N1CCCCC1 (stereo not drawn)	Env fusion inh 75
CNC(=O)C[C@H]1CC[C@@H]2[C@@H](COc3ccc(NC(=O)c4ccccc4OC)cc3C(=O)N2C)O1	none (no result: Glyco luc inh, Rtt109 HAT inh, Arrestin-AP2 inh, PfHsp90 set2)
COc1cc(NC(=O)CNC(=O)Cn2c(C)cc3ccccc3c2=O)cc(OC)c1OC	none
C[C@H]1CN([C@@H](C)CO)C(=O)c2cc(NC(=O)CCCN(C)C)ccc2O[C@@H]1CN(C)C(=O)Nc1ccccc1	none (no result: Glyco luc inh, Rtt109 HAT inh, Arrestin-AP2 inh, Env fusion inh, PfHsp90 set2)
COc1ccc(-c2sc3cc4c(cc3c2C#Cc2cncn2C)OCO4)cc1	none
COc1ccc(C(=O)NNC2=Nc3cccc4cccc2c34)cc1	none
COc1ccc(O)c(/C=N/NC(=O)c2ccc(N3CCCC3=O)cc2)c1	PAX8 reporter 106
CC1CCN(C(=O)c2cccc(S(=O)(=O)N3CCN(c4ccccc4)CC3)c2)CC1	none
C[C@H]1CCCCO[C@H](CN(C)C(=O)Nc2ccc(F)cc2)[C@@H](C)CN([C@@H](C)CO)C(=O)c2cc(NS(=O)(=O)c3ccc(Cl)cc3)ccc2O1	none (no result: Glyco luc inh, Rtt109 HAT inh, Arrestin-AP2 inh, PfHsp90 set2)
CS(=O)(=O)N1C[C@@H]2N[C@H](C1)[C@@H]2c1ccc(-c2ccccc2)cc1	PAX8 reporter 76 (no result: Glyco luc inh, Rtt109 HAT inh, Arrestin-AP2 inh, Env fusion inh, PfHsp90 set2)
CCN1CCN(c2ccc(S(=O)(=O)N3CCCCC3)cc2NC(=O)Cc2c(F)cccc2Cl)CC1	none
COc1ccccc1NC(=O)c1cc2cc(Br)ccc2cc1O	PAX8 reporter inconclusive, Env fusion inh 57.2
O=C(C[C@@H]1CC[C@H]2[C@@H](COC[C@@H](O)CN2Cc2ccc(Oc3ccccc3)cc2)O1)N1CCN(c2ccccc2)CC1	PAX8 reporter 64, Env fusion inh 59[16.7 µM] (no result: Glyco luc inh, Rtt109 HAT inh, Arrestin-AP2 inh, PfHsp90 set2)
C[C@@H]1CCCCO[C@H](CN(C)C(=O)Nc2ccc(F)cc2)[C@@H](C)CN([C@@H](C)CO)C(=O)c2cc(NC(=O)NC3CCCCC3)ccc2O1	PAX8 reporter 66.4 (no result: Glyco luc inh, Rtt109 HAT inh, Arrestin-AP2 inh, PfHsp90 set2)
C[C@@H]1CCCCO[C@@H](CN(C)C(=O)c2ccccc2)[C@H](C)CN([C@@H](C)CO)C(=O)c2cc(NC(=O)c3ccncc3)ccc2O1	none (no result: Glyco luc inh, Rtt109 HAT inh, Arrestin-AP2 inh, PfHsp90 set2)
O=C(O)c1ccccc1OC(C(=O)Nc1cc(Cl)cc(Cl)c1)c1ccccc1 (stereo not drawn)	Glyco luc inh 29
OCCCNc1ncnc2scc(-c3ccc(Cl)cc3)c12	Env fusion inh 62
COc1ccc(-c2nc(-c3ccccn3)no2)cc1	PAX8 reporter 104, Env fusion inh 62, PfHsp90 set2 86
O=C(CSc1nnc(-c2n[nH]c3ccccc23)n1-c1ccccc1)Nc1cccc(Cl)c1	Env fusion inh 70
N#Cc1cccc(-c2ccc(C3[C@@H]4CN(C(=O)c5ccccn5)C[C@H]3N4)cc2)c1 (stereo partly drawn)	PAX8 reporter 64! (no result: Glyco luc inh, Rtt109 HAT inh, Arrestin-AP2 inh, Env fusion inh, PfHsp90 set2)
Cc1cc(SCn2nnc3ccccc3c2=O)nc2ccccc12	none
C[C@H]1CCCCO[C@@H](CN(C)Cc2ccc(C(F)(F)F)cc2)[C@@H](C)CN([C@@H](C)CO)C(=O)c2cc(NC(=O)Nc3ccc(C(F)(F)F)cc3)ccc2O1	Env fusion inh 82[16.7 µM] (no result: Glyco luc inh, Rtt109 HAT inh, Arrestin-AP2 inh, PfHsp90 set2)
COc1cccc(-c2ccc([C@H]3[C@@H](CO)N4C(=O)CN(C(=O)CN5CCOCC5)C[C@@H]34)cc2)c1	none (no result: Glyco luc inh, Rtt109 HAT inh, Arrestin-AP2 inh, Env fusion inh, PfHsp90 set2)
COc1cc(CN2C[C@@H]3N[C@H](C2)C3c2ccc(-c3ccccc3C)cc2)cc(OC)c1 (stereo partly drawn)	PAX8 reporter 72.8! (no result: Glyco luc inh, Rtt109 HAT inh, Arrestin-AP2 inh, Env fusion inh, PfHsp90 set2)
Cc1cc(NC(=O)COc2ccc(F)c(Cl)c2)no1	Env fusion inh 65
COc1cccc(C(=O)Nc2ccc3c(c2)C(=O)N(C)C[C@@H](OC)[C@@H](C)CN[C@@H](C)CO3)c1	none (no result: PAX8 reporter, Glyco luc inh, Rtt109 HAT inh, Arrestin-AP2 inh, PfHsp90 set2)
COc1cccc(NC(=O)Cn2c(=O)n(-c3cc(OC)c(OC)c(OC)c3)c(=O)c3ccccc32)c1	none
COc1ccc(S(=O)(=O)Nc2ccc3c(c2)CC(=O)N([C@@H](C)CO)C[C@@H](C)[C@H](CN(C)Cc2ccc(C(F)(F)F)cc2)O3)cc1	PAX8 reporter 111, Env fusion inh 73[16.7 µM] (no result: Glyco luc inh, Rtt109 HAT inh, Arrestin-AP2 inh, PfHsp90 set2)
CC(=O)N(C)C[C@H]1Oc2cc(-c3ccccc3)ccc2S(=O)(=O)N([C@@H](C)CO)C[C@H]1C	none (no result: Glyco luc inh, Rtt109 HAT inh, Arrestin-AP2 inh, PfHsp90 set2)
CN1C[C@@H]2[C@H](c3ccccc31)[C@@H](CO)N2C(=O)C1CCCCC1	none (no result: Glyco luc inh, Rtt109 HAT inh, Arrestin-AP2 inh, Env fusion inh, PfHsp90 set2)
Cc1ccc(C(=O)C2=C(O)C(=O)N(Cc3ccco3)C2c2ccc(N(C)C)cc2)o1 (stereo not drawn)	none
COc1cc(C(C)=O)ccc1OCC(=O)NC(=O)Nc1ccc(C)cc1C	none
CN(CCc1ccccc1)C(c1ccnc2ccccc12)c1nnnn1-c1ccc2c(c1)OCCO2 (stereo not drawn)	Env fusion inh 60.2 (no result: Glyco luc inh, Rtt109 HAT inh, Arrestin-AP2 inh, PfHsp90 set2)
CC(C)CC#Cc1cnc2c(c1)C(=O)N([C@H](C)CO)C[C@H](C)[C@H](CN(C)C(=O)Cc1ccncc1)O2	none (no result: Glyco luc inh, Rtt109 HAT inh, Arrestin-AP2 inh, PfHsp90 set2)
c1csc(-c2csc3ncnc(NCCCN4CCOCC4)c23)c1	Env fusion inh 68 (no result: PAX8 reporter)
CCCCOC(=O)C[N+](C)(C)CCOC1CC2CCC1(C)C2(C)C (stereo not drawn)	Env fusion inh 103 (no result: Rtt109 HAT inh)
COc1ccc(C(=O)N2CCN(c3ccccn3)CC2)cc1	none (no result: PAX8 reporter)
COCCNC(=O)C1(C)CCCN(C(=O)c2ccc3c(c2)CCO3)C1 (stereo not drawn)	Env fusion inh 59 (no result: Rtt109 HAT inh, Arrestin-AP2 inh, PfHsp90 set2)
Oc1ccc(-c2nc(-c3ccc(F)cc3)c(-c3ccncc3)[nH]2)cc1	Env fusion inh 57.1
COc1ccc(-c2sc3ccc(OC)cc3c2C#Cc2cncn2C)cc1	PAX8 reporter 65
COc1ccccc1C#Cc1ccc2c(c1)O[C@@H](CN(C)Cc1ccncc1)[C@H](C)CN([C@@H](C)CO)S2(=O)=O	PAX8 reporter 101 (no result: Glyco luc inh, Rtt109 HAT inh, Arrestin-AP2 inh, PfHsp90 set2)
CC1CCN(S(=O)(=O)c2cc(C(=O)N3CCN(c4ccccc4)CC3)ccc2Br)CC1	Env fusion inh 72.1 (no result: Rtt109 HAT inh, Arrestin-AP2 inh, PfHsp90 set2)
